ChEMBL document CHEMBL1221390, “Withaferin A, a cytotoxic steroid from Vassobia breviflora, induces apoptosis in human head and neck squamous cell carcinoma” (J Nat Prod, 2010)
Activity calls are given as the source filed them. No cut-off for these calls is given here.

Tests used:
[1] = target: RAC-alpha serine/threonine-protein kinase (Homo sapiens) (UniProt P31749); experiment: Inhibition of Akt in human MDA1986 cells assessed as decrease in total protein level at 0.1 to 5 uM after 24 hrs by Western blot analysis; assay type: cell-based
Chain of RAC-alpha serine/threonine-protein kinase (Homo sapiens) (P31749 whole entry): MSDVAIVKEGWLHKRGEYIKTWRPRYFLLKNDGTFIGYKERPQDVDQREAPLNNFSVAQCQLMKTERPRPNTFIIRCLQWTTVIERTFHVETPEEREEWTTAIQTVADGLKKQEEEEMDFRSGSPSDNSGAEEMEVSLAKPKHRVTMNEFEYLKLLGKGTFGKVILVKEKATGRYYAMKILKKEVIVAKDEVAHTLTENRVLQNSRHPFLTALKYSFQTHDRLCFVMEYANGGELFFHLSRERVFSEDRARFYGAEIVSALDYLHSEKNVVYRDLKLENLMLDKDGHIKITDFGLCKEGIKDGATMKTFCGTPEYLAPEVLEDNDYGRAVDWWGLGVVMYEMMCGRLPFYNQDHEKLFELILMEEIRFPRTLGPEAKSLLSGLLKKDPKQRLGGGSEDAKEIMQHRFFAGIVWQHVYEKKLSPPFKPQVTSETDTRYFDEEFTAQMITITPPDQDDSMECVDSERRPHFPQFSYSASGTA
Outline: (§1)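 Increasing concentrations for 24 h. NP-40 lysates (with NaF and orthovanadate) cleared at 14,000 × g, equal protein separated by SDS-PAGE and blotted. Probed for phospho-Akt (Ser473), total Akt, phospho-ERK1/2 and total ERK; β-actin loading control. Primary antibody overnight at 4 °C, HRP secondary 1 h.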

[2] = target: RAC-alpha serine/threonine-protein kinase (Homo sapiens) (UniProt P31749); experiment: Inhibition of Akt in human JMAR cells assessed as decrease in total protein level at 0.1 to 5 uM after 24 hrs by Western blot analysis; assay type: cell-based; outline: as §1
[3] = target: RAC-alpha serine/threonine-protein kinase (Homo sapiens) (UniProt P31749); experiment: Inhibition of Akt in human UM-SCC2 cells assessed as decrease in total protein level at 0.1 to 5 uM after 24 hrs by Western blot analysis; assay type: cell-based; outline: as §1
[4] = target: RAC-alpha serine/threonine-protein kinase (Homo sapiens) (UniProt P31749); experiment: Inhibition of Akt in human JHU011 cells assessed as decrease in total protein level at 0.1 to 5 uM after 24 hrs by Western blot analysis; assay type: cell-based; outline: as §1
[5] = target: T1, Mitogen-activated protein kinase; ERK1/ERK2 (Homo sapiens) (UniProt P27361+P28482); experiment: Inhibition of ERK1/2 phosphorylation in human JHU011 cells at 0.1 to 5 uM after 24 hrs by Western blot analysis; assay type: cell-based; outline: as §1
T1 sequence (P27361 whole entry, looked up): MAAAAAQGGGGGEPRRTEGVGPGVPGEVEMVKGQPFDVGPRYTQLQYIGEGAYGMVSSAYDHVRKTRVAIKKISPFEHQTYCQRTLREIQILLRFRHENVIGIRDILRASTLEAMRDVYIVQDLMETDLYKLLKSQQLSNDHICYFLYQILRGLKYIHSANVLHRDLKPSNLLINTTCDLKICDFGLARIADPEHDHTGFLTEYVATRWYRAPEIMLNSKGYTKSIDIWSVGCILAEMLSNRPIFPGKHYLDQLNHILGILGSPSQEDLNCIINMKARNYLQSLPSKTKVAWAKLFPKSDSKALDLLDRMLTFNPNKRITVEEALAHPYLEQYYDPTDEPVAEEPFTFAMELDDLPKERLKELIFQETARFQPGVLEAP
T1 sequence (P28482 whole entry, looked up): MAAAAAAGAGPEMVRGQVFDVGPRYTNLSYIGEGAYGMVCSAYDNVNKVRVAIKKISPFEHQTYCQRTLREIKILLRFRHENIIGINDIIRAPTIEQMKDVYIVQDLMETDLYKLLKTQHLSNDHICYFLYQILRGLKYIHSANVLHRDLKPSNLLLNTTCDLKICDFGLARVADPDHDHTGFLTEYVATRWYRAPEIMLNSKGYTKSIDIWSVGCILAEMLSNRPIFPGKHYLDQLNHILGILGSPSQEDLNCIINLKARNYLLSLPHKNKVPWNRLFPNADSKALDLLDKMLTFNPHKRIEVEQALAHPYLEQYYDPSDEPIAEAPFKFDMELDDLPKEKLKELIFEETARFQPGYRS

[6] = target: T1, Mitogen-activated protein kinase; ERK1/ERK2 (Homo sapiens); experiment: Inhibition of ERK1/2 phosphorylation in human JMAR cells at 0.1 to 5 uM after 24 hrs by Western blot analysis; assay type: cell-based; outline: as §1
[7] = target: T1, Mitogen-activated protein kinase; ERK1/ERK2 (Homo sapiens); experiment: Inhibition of ERK1/2 phosphorylation in human MDA1986 cells at 0.1 to 5 uM after 24 hrs by Western blot analysis; assay type: cell-based; outline: as §1
[8] = target: T1, Mitogen-activated protein kinase; ERK1/ERK2 (Homo sapiens); experiment: Inhibition of ERK1/2 phosphorylation in human UM-SCC2 cells at 0.1 to 5 uM after 24 hrs by Western blot analysis; assay type: cell-based; outline: as §1
[9] = target: T1, Mitogen-activated protein kinase; ERK1/ERK2 (Homo sapiens); experiment: Inhibition of ERK1/2 phosphorylation in human JHU011 cells assessed as effect on total protein level at 0.1 to 5 uM after 24 hrs by Western blot analysis; assay type: cell-based; outline: as §1
[10] = target: T1, Mitogen-activated protein kinase; ERK1/ERK2 (Homo sapiens); experiment: Inhibition of ERK1/2 phosphorylation in human UM-SCC2 cells assessed as effect on total protein level at 0.1 to 5 uM after 24 hrs by Western blot analysis; assay type: cell-based; outline: as §1
[11] = target: T1, Mitogen-activated protein kinase; ERK1/ERK2 (Homo sapiens); experiment: Inhibition of ERK1/2 phosphorylation in human JMAR cells assessed as effect on total protein level at 0.1 to 5 uM after 24 hrs by Western blot analysis; assay type: cell-based; outline: as §1
[12] = target: T1, Mitogen-activated protein kinase; ERK1/ERK2 (Homo sapiens); experiment: Inhibition of ERK1/2 phosphorylation in human MDA1986 cells assessed as effect on total protein level at 0.1 to 5 uM after 24 hrs by Western blot analysis; assay type: cell-based; outline: as §1
[13] = organism: Homo sapiens; experiment: Induction of apoptosis in human MDA1986 cells assessed as increase in early apoptotic cells at 5 uM after 24 hrs by FITC-conjugated annexin V and propidium iodide staining-based flow cytometry; assay type: functional, cell-based
Outline: (§2)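 Cells given 5.0 μM for 24 h, harvested, and co-stained at 1×10⁶ cells/mL with annexin V-FITC and PI. Annexin binding buffer added before flow cytometry. Annexin V only scored as early apoptosis, annexin V+PI as late apoptosis, PI only as necrosis. Triplicate; t-test.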

[14] = organism: Homo sapiens; experiment: Induction of apoptosis in human MDA1986 cells assessed as increase in late apoptotic cells at 5 uM after 24 hrs by FITC-conjugated annexin V and propidium iodide staining-based flow cytometry; assay type: functional, cell-based; outline: as §2
[15] = system: MDA1986; experiment: Induction of apoptosis in human MDA1986 cells assessed as increase in non-viable necrotic cells at 5 uM after 24 hrs by FITC-conjugated annexin V and propidium iodide staining-based flow cytometry; assay type: functional, cell-based; outline: as §2
[16] = Cytotoxicity against human UM-SCC2 cells after 72 hrs by MTS assay; assay type: functional, cell-based; conditions: UM-SCC2, 72 h
Outline: (§3)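 Seeded at 2×10³ cells/well, left 24 h, then exposed to serial dilutions in medium (from DMSO stock; vehicle controls <0.1% DMSO v/v) for 72 h. MTS added, 3 h at 37 °C, 5% CO₂, absorbance 490 nm. Viability expressed relative to medium-only control; IC50 read from viability–concentration curves. Triplicate; cisplatin positive control.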

[17] = Cytotoxicity against human MDA1986 cells after 72 hrs by MTS assay; assay type: functional, cell-based; conditions: MDA1986, 72 h
Outline: (§4)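 Cells seeded at 2×10³ per well, grown 24 h, then given serial concentrations (DMSO stock diluted in medium; vehicle controls <0.1% v/v DMSO) for 72 h. MTS added, 3 h at 37 °C, 5% CO₂, absorbance at 490 nm. Viability as fraction of medium-only control; IC50 from viability–concentration curves; triplicate, means of three independent experiments. Cisplatin positive control.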

[18] = Cytotoxicity against human JMAR cells after 72 hrs by MTS assay; assay type: functional, cell-based; outline: as §4
[19] = Cytotoxicity against human JHU011 cells after 72 hrs by MTS assay; assay type: functional, cell-based; conditions: JHU011, 72 h; outline: as §3
[20] = Induction of cell cycle arrest in human JMAR cells assessed as accumulation at G2/M phase at 3 uM after 24 hrs by flow cytometry; assay type: functional
Outline: (§5)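 Treated 24 h with 3.0 μM or DMSO vehicle. Cells trypsinized; 1×10⁶ washed in 0.9% NaCl and fixed 30 min at room temperature in cold 70% ethanol/0.9% NaCl. Stained with PI (50 μg/mL in PBS) 30 min, then DNase-free RNase (1 mg/mL) 30 min. Phase distribution (sub-G0, G0/G1, S, G2/M) by flow cytometry.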

[21] = Induction of cell cycle arrest in human MDA1986 cells assessed as accumulation at G2/M phase at 3 uM after 24 hrs by flow cytometry; assay type: functional; outline: as §5
[22] = Induction of cell cycle arrest in human UM-SCC2 cells assessed as accumulation at G2/M phase at 3 uM after 24 hrs by flow cytometry; assay type: functional; outline: as §5
[23] = Induction of cell cycle arrest in human JHU011 cells assessed as accumulation at G2/M phase at 3 uM after 24 hrs by flow cytometry; assay type: functional; outline: as §5
[24] = Induction of cell cycle arrest in human JMAR cells assessed as accumulation at subG0 phase at 3 uM after 24 hrs by flow cytometry; assay type: functional; outline: as §5
[25] = Induction of cell cycle arrest in human MDA1986 cells assessed as accumulation at subG0 phase at 3 uM after 24 hrs by flow cytometry; assay type: functional; outline: as §5
[26] = Induction of apoptosis in human JHU011 cells assessed as early apoptotic cells at 5 uM after 24 hrs by FITC-conjugated annexin V and propidium iodide staining-based flow cytometry; assay type: functional; outline: as §2
[27] = system: JHU011; experiment: Induction of apoptosis in human JHU011 cells assessed as mild increase in late apoptotic cells at 5 uM after 24 hrs by FITC-conjugated annexin V and propidium iodide staining-based flow cytometry; assay type: functional, cell-based; outline: as §2
[28] = system: JHU011; experiment: Induction of apoptosis in human JHU011 cells assessed as increase in non-viable necrotic cells at 5 uM after 24 hrs by FITC-conjugated annexin V and propidium iodide staining-based flow cytometry; assay type: functional, cell-based; outline: as §2
[29] = system: JMAR; experiment: Induction of apoptosis in human JMAR cells assessed as increase in early apoptotic cells at 5 uM after 24 hrs by FITC-conjugated annexin V and propidium iodide staining-based flow cytometry; assay type: functional, cell-based; outline: as §2
[30] = system: JMAR; experiment: Induction of apoptosis in human JMAR cells assessed as increase in late apoptotic cells at 5 uM after 24 hrs by FITC-conjugated annexin V and propidium iodide staining-based flow cytometry; assay type: functional, cell-based; outline: as §2
[31] = system: JMAR; experiment: Induction of apoptosis in human JMAR cells assessed as increase in non-viable necrotic cells at 5 uM after 24 hrs by FITC-conjugated annexin V and propidium iodide staining-based flow cytometry; assay type: functional, cell-based; outline: as §2
[32] = system: UM-SCC2; experiment: Induction of apoptosis in human UM-SCC2 cells assessed as increase in early apoptotic cells at 5 uM after 24 hrs by FITC-conjugated annexin V and propidium iodide staining-based flow cytometry; assay type: functional, cell-based; outline: as §2
[33] = system: UM-SCC2; experiment: Induction of apoptosis in human UM-SCC2 cells assessed as increase in late apoptotic cells at 5 uM after 24 hrs by FITC-conjugated annexin V and propidium iodide staining-based flow cytometry; assay type: functional, cell-based; outline: as §2
[34] = system: UM-SCC2; experiment: Induction of apoptosis in human UM-SCC2 cells assessed as increase in late non-viable necrotic cells at 5 uM after 24 hrs by FITC-conjugated annexin V and propidium iodide staining-based flow cytometry; assay type: functional, cell-based; outline: as §2
[35] = system: JHU011; experiment: Induction of apoptosis in human JHU011 cells assessed as decrease in procaspase-3 level at 1 to 6 uM after 24 hrs by Western blot analysis; assay type: functional, cell-based
Outline: (§6)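 Cells exposed to increasing concentrations for 24 h, lysed in NP-40/Tris pH 7.5 buffer with protease inhibitors, NaF and orthovanadate. Equal protein run on SDS-PAGE, transferred to nitrocellulose. Probed overnight at 4 °C for uncleaved caspase 3 (pro-form) and uncleaved/cleaved PARP; HRP secondary 1 h at room temperature.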

[36] = system: JHU011; experiment: Induction of apoptosis in human JHU011 cells assessed as induction of PRAP cleavage after 24 hrs by Western blot analysis; assay type: functional, cell-based; outline: as §6
[37] = system: JMAR; experiment: Induction of apoptosis in human JMAR cells assessed as decrease in procaspase-3 level at 1 to 6 uM after 24 hrs by Western blot analysis; assay type: functional, cell-based; outline: as §6
[38] = system: JMAR; experiment: Induction of apoptosis in human JMAR cells assessed as induction of PRAP cleavage after 24 hrs by Western blot analysis; assay type: functional, cell-based; outline: as §6
[39] = system: UM-SCC2; experiment: Induction of apoptosis in human UM-SCC2 cells assessed as decrease in procaspase-3 level at 1 to 6 uM after 24 hrs by Western blot analysis; assay type: functional, cell-based; outline: as §6
[40] = system: UM-SCC2; experiment: Induction of apoptosis in human UM-SCC2 cells assessed as induction of PRAP cleavage after 24 hrs by Western blot analysis; assay type: functional, cell-based; outline: as §6
[41] = organism: Homo sapiens; experiment: Induction of apoptosis in human MDA1986 cells assessed as decrease in procaspase-3 level at 1 to 6 uM after 24 hrs by Western blot analysis; assay type: functional, cell-based; outline: as §6
[42] = organism: Homo sapiens; experiment: Induction of apoptosis in human MDA1986 cells assessed as induction of PRAP cleavage at 1 to 6 uM after 24 hrs by Western blot analysis; assay type: functional, cell-based; outline: as §6
[43] = target: RAC-alpha serine/threonine-protein kinase (Homo sapiens) (UniProt P31749); experiment: Inhibition of Akt phosphorylation in human JHU011 cells after 24 hrs by Western blot analysis; assay type: cell-based; outline: as §1
[44] = target: RAC-alpha serine/threonine-protein kinase (Homo sapiens) (UniProt P31749); experiment: Inhibition of Akt phosphorylation in human UM-SCC2 cells after 24 hrs by Western blot analysis; assay type: cell-based; outline: as §1
[45] = target: RAC-alpha serine/threonine-protein kinase (Homo sapiens) (UniProt P31749); experiment: Inhibition of Akt phosphorylation in human MDA1986 cells after 24 hrs by Western blot analysis; assay type: cell-based; outline: as §1
[46] = target: RAC-alpha serine/threonine-protein kinase (Homo sapiens) (UniProt P31749); experiment: Inhibition of Akt phosphorylation in human JMAR cells after 24 hrs by Western blot analysis; assay type: cell-based; outline: as §1
[47] = target: RAC-alpha serine/threonine-protein kinase (Homo sapiens) (UniProt P31749); experiment: Inhibition of Akt in human MDA1986 cells assessed as highest required for enzyme activity after 24 hrs by Western blot analysis; assay type: cell-based; outline: as §1

CC1=C(CO)C(=O)O[C@@H]([C@@H](C)[C@H]2CC[C@H]3[C@@H]4C[C@H]5O[C@]56[C@@H](O)C=CC(=O)[C@]6(C)[C@H]4CC[C@]23C)C1 [WITHAFERIN A]
inhibition [1]: Active | inhibition [2]: Active | inhibition [3]: Active | inhibition [4]: Active | inhibition [5]: inactive | inhibition [6]: inactive | inhibition [7]: inactive | inhibition [8]: Active | inhibition [9]: inactive | inhibition [10]: inactive | inhibition [11]: inactive | inhibition [12]: inactive | Activity [13]: inactive | Activity [14]: inactive | Activity [15]: inactive | IC50 [16]: 500 nM | IC50 [17]: 800 nM | IC50 [18]: 2000 nM | IC50 [19]: 2200 nM | Activity [20]: 42% | Activity [21]: 49% | Activity [22]: 36% | Activity [23]: 34% | Activity [24]: 12% | Activity [25]: 8% | Activity [26]: 14.8% | Activity [27]: Active | Activity [28]: inactive | Activity [29]: Active | Activity [30]: Active | Activity [31]: Active | Activity [32]: Active | Activity [33]: Active | Activity [34]: Active | Activity [35]: Active | Activity [36]: Dose-dependent effect | Activity [37]: Active | Activity [38]: Dose-dependent effect | Activity [39]: Active | Activity [40]: Dose-dependent effect | Activity [41]: Active | Activity [42]: Active | inhibition [43]: Dose-dependent effect | inhibition [44]: Dose-dependent effect | inhibition [45]: Dose-dependent effect | inhibition [46]: Dose-dependent effect | Activity [47]: 2.5 µM
